Each block holds one compound with its values, some of them ahead of it.
Key:
[1] = system: Panel renal (Carcinoma cell lines); test: Antiproliferative activity against human Panel renal (8 Carcinoma cell lines) assessed as reduction in mean cell growth; assay type: functional
Summary of the method: (§1)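 NCI five-dose testing across the 58-line panel gives GI50, TGI and LC50 for each line. Subpanel lines report mean GI50 for each of the nine cancer types.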

COLO 205 [2] = test: Antiproliferative activity against human COLO 205 cells assessed as reduction in cell growth; assay type: functional; summary of the method: as §1
PC-3 [3] = test: Antiproliferative activity against human PC-3 cells assessed as reduction in cell growth; assay type: functional; summary of the method: as §1
[4] = system: Panel colon (Carcinoma cell lines); test: Antiproliferative activity against human Panel colon (7 Carcinoma cell lines) assessed as reduction in mean cell growth; assay type: functional; summary of the method: as §1
[5] = system: Panel melanoma (Carcinoma cell lines); test: Antiproliferative activity against human Panel melanoma (9 Carcinoma cell lines) assessed as reduction in mean cell growth; assay type: functional; summary of the method: as §1
[6] = system: Panel leukemia (Carcinoma cell lines); test: Antiproliferative activity against human Panel leukemia (5 Carcinoma cell lines) assessed as reduction in mean cell growth; assay type: functional; summary of the method: as §1
K562 [7] = test: Antiproliferative activity against human K562 cells assessed as total growth inhibition; assay type: functional; summary of the method: as §1
MDA-MB-468 [8] = test: Cytotoxicity against human MDA-MB-468 cells; assay type: functional; conditions: read-out: LC50 (the source's name)
Summary of the method: (§2)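 Run in the US NCI 58-cell-line screen covering nine cancer types (leukemia, NSCLC, colon, CNS, melanoma, ovarian, renal, prostate, breast). Five-dose mode gave GI50, TGI and LC50 values for each cell line. In the single-dose pre-screen, % inhibition was taken as 100 minus growth percentage.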

NCI/ADR-RES [9] = test: Antiproliferative activity against human NCI/ADR-RES cells assessed as total growth inhibition; assay type: functional; summary of the method: as §1
SNB-75 [10] = test: Antiproliferative activity against human SNB-75 cells assessed as reduction in cell growth; assay type: functional; summary of the method: as §1
HCT-15 [11] = test: Cytotoxicity against human HCT-15 cells; assay type: functional; conditions: read-out: LC50 (the source's name); summary of the method: as §2
SNB-75 [12] = test: Cytotoxicity against human SNB-75 cells; assay type: functional; conditions: read-out: LC50 (the source's name); summary of the method: as §2
RXF 393 [13] = test: Antiproliferative activity against human RXF 393 cells assessed as reduction in cell growth; assay type: functional; summary of the method: as §1
[14] = system: Panel CNS (Carcinoma cell lines); test: Antiproliferative activity against human Panel CNS (6 Carcinoma cell lines) assessed as reduction in mean cell growth; assay type: functional; summary of the method: as §1
[15] = system: Panel prostate (Carcinoma cell lines); test: Antiproliferative activity against human Panel prostate (2 Carcinoma cell lines) assessed as reduction in mean cell growth; assay type: functional; summary of the method: as §1
[16] = system: Panel breast (Carcinoma cell lines); test: Antiproliferative activity against human Panel breast (6 Carcinoma cell lines) assessed as reduction in mean cell growth; assay type: functional; summary of the method: as §1
[17] = Antiproliferative activity against human Panel non-small cell lung cancer (8 Carcinoma cell lines) assessed as reduction in mean cell growth; assay type: functional; conditions: Non-small cell lung cancer cell line; summary of the method: as §1
RXF 393 [18] = test: Antiproliferative activity against human RXF 393 cells assessed as total growth inhibition; assay type: functional; summary of the method: as §1
HCT-15 [19] = test: Antiproliferative activity against human HCT-15 cells assessed as total growth inhibition; assay type: functional; summary of the method: as §1
[20] = system: Panel ovarian (Carcinoma cell lines); test: Antiproliferative activity against human Panel ovarian (7 Carcinoma cell lines) assessed as reduction in mean cell growth; assay type: functional; summary of the method: as §1
K562 [21] = test: Antiproliferative activity against human K562 cells assessed as reduction in cell growth; assay type: functional; summary of the method: as §1
MDA-MB-468 [22] = test: Antiproliferative activity against human MDA-MB-468 cells assessed as reduction in cell growth; assay type: functional; summary of the method: as §1
COLO 205 [23] = test: Antiproliferative activity against human COLO 205 cells assessed as total growth inhibition; assay type: functional; summary of the method: as §1
K562 [24] = test: Cytotoxicity against human k562 cells; assay type: functional; conditions: read-out: LC50 (the source's name); summary of the method: as §2
COLO 205 [25] = test: Cytotoxicity against human COLO 205 cells; assay type: functional; summary of the method: as §2
HOP-92 [26] = test: Cytotoxicity against human HOP-92 cells; assay type: functional; summary of the method: as §2
[27] = target: Epidermal growth factor receptor (Homo sapiens) (UniProt P00533); test: Inhibition of EGFR (unknown origin) at 10 uM using […] as substrate incubated for 40 mins in presence of [gamma33P]ATP by scintillation counting based hotspot kinase assay relative to control
Chain of Epidermal growth factor receptor (Homo sapiens) (P00533 whole entry): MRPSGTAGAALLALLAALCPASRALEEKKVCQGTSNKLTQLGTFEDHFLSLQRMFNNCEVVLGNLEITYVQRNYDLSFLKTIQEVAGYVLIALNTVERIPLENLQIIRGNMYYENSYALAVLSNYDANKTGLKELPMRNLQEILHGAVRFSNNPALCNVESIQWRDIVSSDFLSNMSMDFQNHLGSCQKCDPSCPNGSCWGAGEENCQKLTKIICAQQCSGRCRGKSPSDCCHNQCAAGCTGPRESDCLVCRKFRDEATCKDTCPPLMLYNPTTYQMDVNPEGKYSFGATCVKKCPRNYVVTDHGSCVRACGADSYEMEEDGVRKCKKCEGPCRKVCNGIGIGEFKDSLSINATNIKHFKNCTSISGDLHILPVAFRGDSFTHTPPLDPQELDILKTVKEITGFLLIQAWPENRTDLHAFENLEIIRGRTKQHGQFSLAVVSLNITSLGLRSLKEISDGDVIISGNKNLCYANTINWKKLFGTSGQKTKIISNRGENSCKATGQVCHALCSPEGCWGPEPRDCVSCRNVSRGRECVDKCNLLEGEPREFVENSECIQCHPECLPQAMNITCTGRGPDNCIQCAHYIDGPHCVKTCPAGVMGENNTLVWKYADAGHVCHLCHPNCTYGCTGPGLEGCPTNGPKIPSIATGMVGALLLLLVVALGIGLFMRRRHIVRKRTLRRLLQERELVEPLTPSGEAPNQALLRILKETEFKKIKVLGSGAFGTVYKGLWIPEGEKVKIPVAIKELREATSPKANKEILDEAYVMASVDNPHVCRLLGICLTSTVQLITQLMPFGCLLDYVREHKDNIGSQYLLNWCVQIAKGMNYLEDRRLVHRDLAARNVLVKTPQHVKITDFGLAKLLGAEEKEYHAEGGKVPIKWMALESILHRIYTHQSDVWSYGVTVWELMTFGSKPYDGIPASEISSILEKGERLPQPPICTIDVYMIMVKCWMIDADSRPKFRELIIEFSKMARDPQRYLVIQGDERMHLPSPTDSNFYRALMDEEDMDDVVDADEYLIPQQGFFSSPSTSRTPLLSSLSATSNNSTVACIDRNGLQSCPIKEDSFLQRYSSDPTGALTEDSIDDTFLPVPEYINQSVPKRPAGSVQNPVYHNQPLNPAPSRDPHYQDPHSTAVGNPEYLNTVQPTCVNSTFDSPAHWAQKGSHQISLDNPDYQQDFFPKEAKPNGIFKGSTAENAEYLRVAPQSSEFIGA

HOP-92 [28] = test: Antiproliferative activity against human HOP-92 cells assessed as total growth inhibition; assay type: functional; summary of the method: as §1
[29] = target: Tyrosine-protein kinase ABL1 (Homo sapiens) (UniProt P00519); test: Inhibition of ABL (unknown origin) at 10 uM using […] as substrate incubated for 40 mins in presence of [gamma33P]ATP by scintillation counting based hotspot kinase assay relative to control
Chain of Tyrosine-protein kinase ABL1 (Homo sapiens) (P00519 whole entry): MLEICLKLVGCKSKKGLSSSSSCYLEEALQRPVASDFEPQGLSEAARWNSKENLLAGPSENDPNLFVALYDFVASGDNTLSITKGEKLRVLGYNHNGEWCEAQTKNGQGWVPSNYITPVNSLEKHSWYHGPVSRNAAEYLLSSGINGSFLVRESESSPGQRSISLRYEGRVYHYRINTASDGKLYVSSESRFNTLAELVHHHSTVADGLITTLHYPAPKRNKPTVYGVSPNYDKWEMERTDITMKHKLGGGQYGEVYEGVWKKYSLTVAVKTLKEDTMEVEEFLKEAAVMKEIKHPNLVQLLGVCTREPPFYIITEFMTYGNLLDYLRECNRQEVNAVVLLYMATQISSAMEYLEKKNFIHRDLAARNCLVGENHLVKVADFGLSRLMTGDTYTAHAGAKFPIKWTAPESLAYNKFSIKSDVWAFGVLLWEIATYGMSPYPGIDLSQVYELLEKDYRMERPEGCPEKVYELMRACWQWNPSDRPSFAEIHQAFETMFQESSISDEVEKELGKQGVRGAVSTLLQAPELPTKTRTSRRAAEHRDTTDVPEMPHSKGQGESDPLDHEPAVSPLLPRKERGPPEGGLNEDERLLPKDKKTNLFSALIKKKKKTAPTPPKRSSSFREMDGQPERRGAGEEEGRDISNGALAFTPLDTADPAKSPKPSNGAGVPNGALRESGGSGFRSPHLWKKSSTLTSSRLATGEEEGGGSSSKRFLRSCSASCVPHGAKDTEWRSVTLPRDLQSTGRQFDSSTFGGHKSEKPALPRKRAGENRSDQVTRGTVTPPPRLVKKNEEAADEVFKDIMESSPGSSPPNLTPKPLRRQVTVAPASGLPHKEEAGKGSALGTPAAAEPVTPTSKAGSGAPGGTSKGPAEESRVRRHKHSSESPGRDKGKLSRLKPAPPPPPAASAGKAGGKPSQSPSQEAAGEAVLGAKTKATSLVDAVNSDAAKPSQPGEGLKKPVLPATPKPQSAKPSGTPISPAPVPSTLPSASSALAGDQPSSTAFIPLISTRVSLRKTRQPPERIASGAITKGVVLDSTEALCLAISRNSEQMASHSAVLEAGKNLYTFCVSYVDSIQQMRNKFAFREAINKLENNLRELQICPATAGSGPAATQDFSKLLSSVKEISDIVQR

Homo sapiens = species on record: Homo sapiens; test: Inhibition of ABL […] mutant (unknown origin) at 10 uM using […] as substrate incubated for 40 mins in presence of [gamma33P]ATP by scintillation counting based hotspot kinase assay relative to control
HCT-15 [30] = test: Antiproliferative activity against human HCT-15 cells assessed as reduction in cell growth; assay type: functional; summary of the method: as §1
SNB-75 [31] = test: Antiproliferative activity against human SNB-75 cells assessed as total growth inhibition; assay type: functional; summary of the method: as §1
MDA-MB-468 [32] = test: Antiproliferative activity against human MDA-MB-468 cells assessed as total growth inhibition; assay type: functional; summary of the method: as §1
SK-MEL-5 [33] = test: Cytotoxicity against human SK-MEL-5 cells; assay type: functional; summary of the method: as §2
[34] = target: Serine/threonine-protein kinase B-raf (Homo sapiens) (UniProt P15056); test: Inhibition of B-RAF (unknown origin) at 10 uM using […] as substrate incubated for 40 mins in presence of [gamma33P]ATP by scintillation counting based hotspot kinase assay relative to control
Chain of Serine/threonine-protein kinase B-raf (Homo sapiens) (P15056 whole entry): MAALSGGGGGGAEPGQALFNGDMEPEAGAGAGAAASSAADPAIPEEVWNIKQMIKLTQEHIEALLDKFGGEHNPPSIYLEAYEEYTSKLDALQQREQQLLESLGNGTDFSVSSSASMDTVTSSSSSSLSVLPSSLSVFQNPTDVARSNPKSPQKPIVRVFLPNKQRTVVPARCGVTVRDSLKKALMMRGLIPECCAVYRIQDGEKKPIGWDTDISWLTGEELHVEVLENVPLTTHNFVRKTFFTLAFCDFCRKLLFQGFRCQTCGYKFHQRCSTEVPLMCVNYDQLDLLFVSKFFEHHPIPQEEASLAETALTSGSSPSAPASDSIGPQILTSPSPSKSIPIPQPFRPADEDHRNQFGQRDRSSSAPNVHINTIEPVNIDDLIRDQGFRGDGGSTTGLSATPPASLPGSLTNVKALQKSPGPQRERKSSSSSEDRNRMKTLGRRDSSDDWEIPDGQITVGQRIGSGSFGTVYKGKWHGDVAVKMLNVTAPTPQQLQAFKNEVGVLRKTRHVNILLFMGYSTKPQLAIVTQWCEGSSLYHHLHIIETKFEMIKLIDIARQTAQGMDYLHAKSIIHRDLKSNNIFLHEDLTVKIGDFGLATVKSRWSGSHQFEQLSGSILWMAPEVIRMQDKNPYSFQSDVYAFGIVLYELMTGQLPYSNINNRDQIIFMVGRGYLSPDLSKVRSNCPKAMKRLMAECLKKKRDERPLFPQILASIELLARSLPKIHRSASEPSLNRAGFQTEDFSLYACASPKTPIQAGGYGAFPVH

SK-MEL-5 [35] = test: Antiproliferative activity against human SK-MEL-5 cells assessed as total growth inhibition; assay type: functional; summary of the method: as §1
HOP-92 [36] = test: Antiproliferative activity against human HOP-92 cells assessed as reduction in cell growth; assay type: functional; summary of the method: as §1
PC-3 [37] = test: Cytotoxicity against human PC-3 cells; assay type: functional; summary of the method: as §2
NCI/ADR-RES [38] = test: Cytotoxicity against human NCI/ADR-RES cells; assay type: functional; summary of the method: as §2
RXF 393 [39] = test: Cytotoxicity against human RXF 393 cells; assay type: functional; summary of the method: as §2
[40] = target: RAF proto-oncogene serine/threonine-protein kinase (Homo sapiens, UniProt P04049); test: Inhibition of RAF1 (unknown origin) at 10 uM using […] as substrate incubated for 40 mins in presence of [gamma33P]ATP by scintillation counting based hotspot kinase assay relative to control
Chain of RAF proto-oncogene serine/threonine-protein kinase (P04049 whole entry): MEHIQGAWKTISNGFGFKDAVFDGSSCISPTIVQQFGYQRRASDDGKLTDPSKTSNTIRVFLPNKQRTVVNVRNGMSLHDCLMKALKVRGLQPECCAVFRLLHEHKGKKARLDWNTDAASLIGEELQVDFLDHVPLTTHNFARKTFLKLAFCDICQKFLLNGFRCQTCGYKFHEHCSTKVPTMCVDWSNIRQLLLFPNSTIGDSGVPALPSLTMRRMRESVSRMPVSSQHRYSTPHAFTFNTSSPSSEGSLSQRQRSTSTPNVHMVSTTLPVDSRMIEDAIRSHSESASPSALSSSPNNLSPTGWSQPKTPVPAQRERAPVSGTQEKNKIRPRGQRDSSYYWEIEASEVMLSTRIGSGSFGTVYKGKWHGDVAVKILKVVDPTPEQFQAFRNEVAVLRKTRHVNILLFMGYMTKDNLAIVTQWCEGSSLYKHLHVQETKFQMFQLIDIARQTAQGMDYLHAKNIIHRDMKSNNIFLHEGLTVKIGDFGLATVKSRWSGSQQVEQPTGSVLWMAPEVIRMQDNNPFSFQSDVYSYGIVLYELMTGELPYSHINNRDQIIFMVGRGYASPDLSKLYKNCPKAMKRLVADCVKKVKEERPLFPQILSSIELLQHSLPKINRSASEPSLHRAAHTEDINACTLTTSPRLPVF

[41] = Antiproliferative activity against human Panel NCI-58 (58 Carcinoma cell lines) assessed as reduction in mean cell growth at 10 uM; assay type: functional; design: scale not given: the % may be the effect or the level left
Summary of the method: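 NCI 58-cell-line screen covering leukemia, NSCLC, colon, CNS, melanoma, ovarian, renal, prostate and breast lines. Compounds given once at […] (micromolar per the line). Percent inhibition taken as 100 minus growth percent. Panel line reports the mean over all 58 lines.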

SK-MEL-5 [42] = test: Antiproliferative activity against human SK-MEL-5 cells assessed as reduction in cell growth; assay type: functional; summary of the method: as §1
[43] = system: Serine/threonine-protein kinase B-raf (Homo sapiens), P15056 [V600E]; test: Inhibition of B-RAF V600E mutant (unknown origin) at 10 uM using […] as substrate incubated for 40 mins in presence of [gamma33P]ATP by scintillation counting based hotspot kinase assay relative to control
Chain of Serine/threonine-protein kinase B-raf (Homo sapiens), P15056 [V600E] (P15056 whole entry V600E): as the sequence (P15056 whole entry) above, with V600E counted along it

NCI/ADR-RES [44] = test: Antiproliferative activity against human NCI/ADR-RES cells assessed as reduction in cell growth; assay type: functional; summary of the method: as §1
PC-3 [45] = test: Antiproliferative activity against human PC-3 cells assessed as total growth inhibition; assay type: functional; summary of the method: as §1

SMILES: CNC(=O)c1cc(Oc2ccc(NC(=O)Nc3ccc(Cl)c(C(F)(F)F)c3)cc2)ccn1 [SORAFENIB]
GI50 [1]: 2.94 µM
GI50 (COLO 205 [2]): 1.99 µM
GI50 (PC-3 [3]): 1.99 µM
GI50 [4]: 2.19 µM
GI50 [5]: 1.87 µM
GI50 [6]: 2.43 µM
TGI (K562 [7]): 100 µM
CC50 (MDA-MB-468 [8]): 50.1 µM
TGI (NCI/ADR-RES [9]): 15.8 µM
GI50 (SNB-75 [10]): 3.16 µM
CC50 (HCT-15 [11]): 50.1 µM
CC50 (SNB-75 [12]): 7.94 µM
GI50 (RXF 393 [13]): 2.51 µM
GI50 [14]: 2.33 µM
GI50 [15]: 2.58 µM
GI50 [16]: 2.17 µM
GI50 [17]: 2.25 µM
TGI (RXF 393 [18]): 10 µM
TGI (HCT-15 [19]): 10 µM
GI50 [20]: 2.88 µM
GI50 (K562 [21]): 3.16 µM
GI50 (MDA-MB-468 [22]): 1.99 µM
TGI (COLO 205 [23]): 5.01 µM
CC50 (K562 [24]): 100 µM

SMILES: COc1cccc(-c2nn(-c3ccccc3)cc2-c2ccnc(NCCNC(=O)Nc3cccc(C(F)(F)F)c3)c2)c1
LC50 (lethal concentration 50%) (COLO 205 [25]): 6.95 µM
GI50 [1]: 2.14 µM
LC50 (HOP-92 [26]): 100 µM
inhibition [27]: -2.09%
GI50 (COLO 205 [2]): 1.88 µM
GI50 (PC-3 [3]): 2.02 µM
TGI (HOP-92 [28]): 7.65 µM
GI50 [4]: 1.98 µM
inhibition [29]: 13.4%
GI50 [5]: 1.91 µM
GI50 [6]: 2.04 µM
TGI (K562 [7]): 100 µM
inhibition (Homo sapiens): 2.92%
GI50 (HCT-15 [30]): 1.7 µM
TGI (NCI/ADR-RES [9]): 5.75 µM
GI50 (SNB-75 [10]): 1.62 µM
CC50 (HCT-15 [11]): 100 µM
TGI (SNB-75 [31]): 100 µM
TGI (MDA-MB-468 [32]): 3.5 µM
CC50 (SNB-75 [12]): 100 µM
LC50 (SK-MEL-5 [33]): 7.82 µM
GI50 (RXF 393 [13]): 1.53 µM
inhibition [34]: 14%
TGI (SK-MEL-5 [35]): 3.55 µM
GI50 (HOP-92 [36]): 1.46 µM
GI50 [14]: 2.07 µM
GI50 [15]: 3.09 µM
LC50 (PC-3 [37]): 100 µM
LC50 (NCI/ADR-RES [38]): 100 µM
LC50 (RXF 393 [39]): 25 µM
GI50 [16]: 2.23 µM
GI50 [17]: 2.03 µM
TGI (RXF 393 [18]): 4.63 µM
TGI (HCT-15 [19]): 4.7 µM
inhibition [40]: 45.1%
Activity [41]: >80%
GI50 [20]: 2.54 µM
GI50 (SK-MEL-5 [42]): 1.73 µM
inhibition [43]: 36.2%
GI50 (K562 [21]): 2.13 µM
GI50 (MDA-MB-468 [22]): 1.7 µM
GI50 (NCI/ADR-RES [44]): 2.22 µM
TGI (COLO 205 [23]): 3.34 µM
CC50 (K562 [24]): 100 µM
TGI (PC-3 [45]): 15.7 µM

GI50 [1]: 4.63 µM
GI50 [4]: 3.73 µM
GI50 [5]: 4.15 µM
GI50 [6]: 3.4 µM
GI50 [14]: 7.19 µM
GI50 [15]: 5.95 µM
GI50 [16]: 3.35 µM
GI50 [20]: 4.72 µM
SMILES: COc1cccc(-c2nn(-c3ccccc3)cc2-c2ccnc(NCCNC(=O)Nc3ccc(Cl)c(Cl)c3)c2)c1
GI50 [17]: 3.02 µM
Activity [41]: >80%
